In ChEMBL document CHEMBL4325893, “Synthesis and antibacterial profiles of targeted triclosan derivatives” (2019):
≈ marks a conversion by molar mass, not a printed value.

Key:
Staphylococcus aureus [1] = experiment: Antibacterial activity against Staphylococcus aureus ATCC 9144 after 18 hrs; type: functional; settings: ATCC 9144, 18 h
Method in brief: (§1)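 Broth microdilution in Nutrient Broth No. 2; stocks in ethanol diluted to 0.01–128 µg/ml (triclosan) or 0.25–256 µg/ml (glycosides). Overnight 37 °C NB2 cultures diluted 1 in 10^4 in saline and added to the dilutions. Incubation at 37 °C with agitation, OD read every 15 min; MIC is the lowest concentration preventing any OD rise after 18 h.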

Escherichia coli [2] = experiment: Antibacterial activity against Escherichia coli ATCC 8739 after 18 hrs; type: functional; settings: ATCC 8739, 18 h; method in brief: as §1
Escherichia coli [3] = experiment: Antibacterial activity against Escherichia coli NCTC 13216 after 18 hrs; type: functional; settings: NCTC 13216, 18 h; method in brief: as §1
[4] = Antibacterial activity against Salmonella enterica subspecies enterica serotype Virchow NCTC 5742 after 18 hrs; type: functional, Salmonella enterica subsp. enterica serovar Virchow; settings: NCTC 5742, 18 h; method in brief: as §1
[5] = Antibacterial activity against Salmonella enterica subspecies enterica serotype Dublin OCC 627 after 18 hrs; type: functional, Salmonella enterica subsp. enterica serovar Dublin; settings: OCC 627, 18 h; method in brief: as §1
[6] = Antibacterial activity against Salmonella enterica subspecies enterica serotype Indiana OCC 597 after 18 hrs; type: functional, Salmonella enterica subsp. enterica serovar Indiana; settings: OCC 597, 18 h; method in brief: as §1
Enterococcus faecium = experiment: Antibacterial activity against Enterococcus faecium ATCC 19434 after 18 hrs; type: functional; settings: ATCC 19434, 18 h; method in brief: as §1
Staphylococcus aureus [7] = experiment: Antibacterial activity against Staphylococcus aureus NCTC 13758 after 18 hrs; type: functional; settings: NCTC 13758, 18 h; method in brief: as §1
Klebsiella pneumoniae = experiment: Antibacterial activity against Klebsiella pneumoniae ATCC 10031 after 18 hrs; type: functional; settings: ATCC 10031, 18 h; method in brief: as §1
Staphylococcus aureus [8] = experiment: Antibacterial activity against Staphylococcus aureus ATCC 6538P after 18 hrs; type: functional; method in brief: as §1
[9] = Antibacterial activity against Salmonella enterica subspecies enterica serotype Infantis OCC 2133 after 18 hrs; type: functional, Salmonella enterica subsp. enterica serovar Infantis; settings: OCC 2133, 18 h; method in brief: as §1
[10] = tested on: Staphylococcus saprophyticus; experiment: Antibacterial activity against Staphylococcus saprophyticus ATCC 15305 after 18 hrs; type: functional; settings: ATCC 15305, 18 h
Method in brief: (§2)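 Broth microdilution in Nutrient Broth No. 2. Ethanol stocks were diluted in broth to 0.01–128 µg/ml for triclosan and 0.25–256 µg/ml for glycosides. Overnight 37°C NB2 cultures were diluted 1 in 10^4 in saline and added to the wells. Plates were incubated at 37°C with OD read every 15 min after agitation. MIC was the lowest concentration giving no OD increase at 18 h.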

[11] = tested on: Staphylococcus haemolyticus; experiment: Antibacterial activity against Staphylococcus haemolyticus OCC 2223 after 18 hrs; type: functional; settings: OCC 2223, 18 h; method in brief: as §2
Serratia marcescens = experiment: Antibacterial activity against Serratia marcescens OCC 217 after 18 hrs; type: functional; settings: OCC 217, 18 h; method in brief: as §1
[12] = Antibacterial activity against Salmonella enterica subspecies enterica serotype Pullorum OCC 273 after 18 hrs; type: functional, Salmonella enterica subsp. enterica serovar Pullorum; settings: OCC 273, 18 h; method in brief: as §1
Escherichia coli [13] = experiment: Antibacterial activity against Escherichia coli ATCC 11775 after 18 hrs; type: functional; method in brief: as §1
[14] = Antibacterial activity against Enterobacter cloacae ATCC 13047 after 18 hrs; type: functional, Enterobacter cloacae subsp. cloacae; settings: ATCC 13047, 18 h; method in brief: as §1
Proteus mirabilis = experiment: Antibacterial activity against Proteus mirabilis ATCC 12453 after 18 hrs; type: functional; settings: ATCC 12453, 18 h; method in brief: as §1
Staphylococcus aureus [15] = experiment: Antibacterial activity against Staphylococcus aureus OCC 104 after 18 hrs; type: functional; settings: OCC 104, 18 h; method in brief: as §1
[16] = Antibacterial activity against Salmonella enterica subspecies enterica serotype Poona NCTC 4840 after 18 hrs; type: functional, Salmonella enterica subsp. enterica serovar Poona; settings: NCTC 4840, 18 h; method in brief: as §1
Aeromonas hydrophila = experiment: Antibacterial activity against Aeromonas hydrophila OCC 778 after 18 hrs; type: functional; settings: OCC 778, 18 h; method in brief: as §1
Escherichia coli [17] = experiment: Antibacterial activity against Escherichia coli ATCC 25922 after 18 hrs; type: functional; settings: ATCC 25922, 18 h; method in brief: as §1
Escherichia coli [18] = experiment: Antibacterial activity against Escherichia coli ATCC 35218 after 18 hrs; type: functional; settings: ATCC 35218, 18 h; method in brief: as §1
Staphylococcus aureus [19] = experiment: Antibacterial activity against Staphylococcus aureus OCC 106 after 18 hrs; type: functional; settings: OCC 106, 18 h; method in brief: as §1
Salmonella typhimurium = experiment: Antibacterial activity against Salmonella enterica subspecies enterica serotype typhimurium ATCC 14028 after 18 hrs; type: functional, Salmonella enterica subsp. enterica serovar Typhimurium; settings: ATCC 14028, 18 h; method in brief: as §1
Streptococcus viridans = experiment: Antibacterial activity against Streptococcus viridans OCC 234 after 18 hrs; type: functional; settings: OCC 234, 18 h; method in brief: as §2
Citrobacter freundii = experiment: Antibacterial activity against Citrobacter freundii 8090 after 18 hrs; type: functional; settings: Citrobacter freundii, 8090, 18 h; method in brief: as §1
Klebsiella aerogenes = experiment: Antibacterial activity against Enterobacter aerogenes ATCC 13048 after 18 hrs; type: functional; settings: ATCC 13048, 18 h; method in brief: as §1

- MIC (Staphylococcus aureus [1]): 4 to 8 µg/mL (≈ 8.86 to 17.7 µM)
- MIC (Escherichia coli [2]): 8 to 64 µg/mL (≈ 17.7 to 142 µM)
- MIC (Escherichia coli [3]): 8 to 64 µg/mL (≈ 17.7 to 142 µM)
- MIC [4]: 16 to 32 µg/mL (≈ 35.4 to 70.8 µM)
- MIC [5]: 16 to 32 µg/mL (≈ 35.4 to 70.8 µM)
- MIC [6]: 16 to 32 µg/mL (≈ 35.4 to 70.8 µM)
- MIC (Enterococcus faecium): > 256 µg/mL
- MIC (Staphylococcus aureus [7]): 4 to 8 µg/mL (≈ 8.86 to 17.7 µM)
- MIC (Klebsiella pneumoniae): 0.5 µg/mL (≈ 1.11 µM)
- MIC (Staphylococcus aureus [8]): 4 to 8 µg/mL (≈ 8.86 to 17.7 µM)
- MIC [9]: 16 to 32 µg/mL (≈ 35.4 to 70.8 µM)
- MIC [10]: 64 µg/mL (≈ 142 µM)
- MIC (Serratia marcescens): > 256 µg/mL
- MIC [12]: 16 to 32 µg/mL (≈ 35.4 to 70.8 µM)
- MIC (Escherichia coli [13]): 8 to 64 µg/mL (≈ 17.7 to 142 µM)
- MIC [14]: 16 µg/mL (≈ 35.4 µM)
- MIC (Proteus mirabilis): 16 µg/mL (≈ 35.4 µM)
- MIC (Staphylococcus aureus [15]): 4 to 8 µg/mL (≈ 8.86 to 17.7 µM)
- MIC [16]: 16 to 32 µg/mL (≈ 35.4 to 70.8 µM)
- MIC (Aeromonas hydrophila): > 256 µg/mL
- MIC (Escherichia coli [17]): 8 to 64 µg/mL (≈ 17.7 to 142 µM)
- MIC (Escherichia coli [18]): 8 to 64 µg/mL (≈ 17.7 to 142 µM)
- MIC (Staphylococcus aureus [19]): 4 to 8 µg/mL (≈ 8.86 to 17.7 µM)
- MIC (Salmonella typhimurium): 16 to 32 µg/mL (≈ 35.4 to 70.8 µM)
- MIC (Streptococcus viridans): 256 µg/mL (≈ 567 µM)
- MIC (Citrobacter freundii): 64 µg/mL (≈ 142 µM)
- MIC (Klebsiella aerogenes): 64 µg/mL (≈ 142 µM)
Structure (SMILES): OC[C@H]1O[C@@H](Oc2cc(Cl)ccc2Oc2ccc(Cl)cc2Cl)[C@H](O)[C@@H](O)[C@@H]1O
- MIC [11]: 16 µg/mL (≈ 35.4 µM)
